Measurements as given in ChEMBL document CHEMBL1123041, “Synthesis of new bis(aminoethanethiol) (BAT) derivatives: possible ligands for 99mTc brain imaging agents” (J Med Chem, 1985).

Tests used:
[1] = test system: Rattus norvegicus; assay: Biodistribution in Sprague-Dawley rat kidneys(2) 15 minutes after intravenous administration, [99mTc]/[125I] IAP ratio); format: ADME, organism-based, Kidney; conditions: in vivo, 0.25 h
Procedure, shortened: (§1)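 99mTc complex and [125I]iodoantipyrine were co-injected iv into rats. Rats were killed by cardiectomy at 2 or 15 min, and organs were excised, weighed and gamma-counted in two channels with spillover correction. The ratio is 99mTc percent dose divided by 125I percent dose in the same organ, averaged over three rats. Radiochemical purity of the complexes was >95% by reversed-phase HPLC.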

[2] = test system: Rattus norvegicus; assay: Biodistribution in Sprague-Dawley rat skin 2 minutes after intravenous administration, [99mTc]/[125I] IAP ratio); format: ADME, organism-based, Zone of skin; conditions: in vivo; procedure, shortened: as §1
[3] = test system: Rattus norvegicus; assay: Biodistribution in Sprague-Dawley rat small intestine 15 minutes after intravenous administration, [99mTc]/[125I] IAP ratio); format: ADME, organism-based; conditions: in vivo, 0.25 h; procedure, shortened: as §1
[4] = test system: Rattus norvegicus; assay: Biodistribution in Sprague-Dawley rat small intestine 2 minutes after intravenous administration, [99mTc]/[125I] IAP ratio); format: ADME, organism-based; conditions: in vivo; procedure, shortened: as §1
[5] = test system: Rattus norvegicus; assay: Biodistribution in Sprague-Dawley rat spleen 15 minutes after intravenous administration, [99mTc]/[125I] IAP ratio); format: ADME, organism-based; conditions: in vivo, 0.25 h; procedure, shortened: as §1
[6] = test system: Rattus norvegicus; assay: Biodistribution in Sprague-Dawley rat spleen 2 minutes after intravenous administration, [99mTc]/[125I] IAP ratio); format: ADME, organism-based; conditions: in vivo; procedure, shortened: as §1
[7] = test system: Rattus norvegicus; assay: Biodistribution in Sprague-Dawley rat thyroid 15 minutes after intravenous administration, [99mTc]/[125I] IAP ratio); format: ADME, organism-based, Thyroid gland; conditions: in vivo, 0.25 h; procedure, shortened: as §1
[8] = test system: Rattus norvegicus; assay: Biodistribution in Sprague-Dawley rat thyroid 2 minutes after intravenous administration, [99mTc]/[125I] IAP ratio); format: ADME, organism-based, Thyroid gland; conditions: in vivo; procedure, shortened: as §1
[9] = test system: Rattus norvegicus; assay: Biodistribution in Sprague-Dawley rat blood 15 minutes after intravenous administration, [99mTc]/[125I] IAP ratio); format: ADME, organism-based; conditions: in vivo, 0.25 h; procedure, shortened: as §1
[10] = test system: Rattus norvegicus; assay: Biodistribution in Sprague-Dawley rat blood 2 minutes after intravenous administration, [99mTc]/[125I] IAP ratio); format: ADME, organism-based; conditions: in vivo; procedure, shortened: as §1
[11] = test system: Rattus norvegicus; assay: Biodistribution in Sprague-Dawley rat brain 15 minutes after intravenous administration, [99mTc]/[125I] IAP ratio); format: ADME, organism-based; conditions: in vivo, 0.25 h; procedure, shortened: as §1
[12] = test system: Rattus norvegicus; assay: Biodistribution in Sprague-Dawley rat brain 2 minutes after intravenous administration, [99mTc]/[125I] IAP ratio); format: ADME, organism-based; conditions: in vivo; procedure, shortened: as §1
[13] = test system: Rattus norvegicus; assay: Biodistribution in Sprague-Dawley rat heart 15 minutes after intravenous administration, [99mTc]/[125I] IAP ratio); format: ADME, organism-based; conditions: in vivo, 0.25 h; procedure, shortened: as §1
[14] = test system: Rattus norvegicus; assay: Biodistribution in Sprague-Dawley rat heart 2 minutes after intravenous administration, [99mTc]/[125I] IAP ratio); format: ADME, organism-based; conditions: in vivo; procedure, shortened: as §1
[15] = test system: Rattus norvegicus; assay: Biodistribution in Sprague-Dawley rat stomach 15 minutes after intravenous administration, [99mTc]/[125I] IAP ratio); format: ADME, organism-based; conditions: in vivo, 0.25 h; procedure, shortened: as §1
[16] = test system: Rattus norvegicus; assay: Biodistribution in Sprague-Dawley rat stomach 2 minutes after intravenous administration, [99mTc]/[125I] IAP ratio); format: ADME, organism-based; conditions: in vivo; procedure, shortened: as §1
[17] = test system: Rattus norvegicus; assay: Biodistribution in Sprague-Dawley rat kidneys(2) 2 minutes after intravenous administration, [99mTc]/[125I] IAP ratio); format: ADME, organism-based, Kidney; conditions: in vivo; procedure, shortened: as §1
[18] = test system: Rattus norvegicus; assay: Biodistribution in Sprague-Dawley rat liver 15 minutes after intravenous administration, [99mTc]/[125I] IAP ratio); format: ADME, organism-based; conditions: in vivo, 0.25 h; procedure, shortened: as §1
[19] = test system: Rattus norvegicus; assay: Biodistribution in Sprague-Dawley rat liver 2 minutes after intravenous administration, [99mTc]/[125I] IAP ratio); format: ADME, organism-based; conditions: in vivo; procedure, shortened: as §1
[20] = test system: Rattus norvegicus; assay: Biodistribution in Sprague-Dawley rat lungs(2) 15 minutes after intravenous administration, [99mTc]/[125I] IAP ratio); format: ADME, organism-based, Lung; conditions: in vivo, 0.25 h; procedure, shortened: as §1
[21] = test system: Rattus norvegicus; assay: Biodistribution in Sprague-Dawley rat lungs(2) 2 minutes after intravenous administration, [99mTc]/[125I] IAP ratio); format: ADME, organism-based, Lung; conditions: in vivo; procedure, shortened: as §1
[22] = test system: Rattus norvegicus; assay: Biodistribution in Sprague-Dawley rat muscle 15 minutes after intravenous administration, [99mTc]/[125I] IAP ratio); format: ADME, organism-based, Muscle tissue; conditions: in vivo, 0.25 h; procedure, shortened: as §1
[23] = test system: Rattus norvegicus; assay: Biodistribution in Sprague-Dawley rat muscle 2 minutes after intravenous administration, [99mTc]/[125I] IAP ratio); format: ADME, organism-based, Muscle tissue; conditions: in vivo; procedure, shortened: as §1
[24] = test system: Rattus norvegicus; assay: Biodistribution in Sprague-Dawley rat skin 15 minutes after intravenous administration, [99mTc]/[125I] IAP ratio); format: ADME, organism-based, Zone of skin; conditions: in vivo, 0.25 h; procedure, shortened: as §1
[25] = Partition coefficient was determined at pH 7.0.; format: ADME; conditions: octanol/water
Procedure, shortened: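 99mTc-labelled BAT complex shaken with 3 g each of 1-octanol and 0.1 M phosphate buffer (pH 7.0), vortexed 3 min at room temperature, centrifuged 5 min. Two 0.5 g samples per layer counted in a well counter; PC = cpm/g octanol over cpm/g buffer. Octanol layer repartitioned until values were consistent; usually repeated three times.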

[26] = organism: Homo sapiens; assay: The human serum protein binding activity was determined; format: functional
Procedure, shortened: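 Equilibrium dialysis: 0.4 mL pooled human serum against 0.4 mL 0.15 M phosphate buffer pH 7.4 containing 99mTc complex (~0.025 μCi), rotated 18 h at 37 °C. Both sides weighed and counted; percent free = buffer/serum radioactivity concentration ratio × 100. Membrane counted afterwards to check membrane binding.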

[27] = test system: Rattus norvegicus; assay: Biodistribution in Sprague-Dawley rat brain 2 minutes after intravenous administration.; format: ADME, organism-based; conditions: in vivo
Procedure, shortened: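 Rats received the 99mTc complex iv together with [125I]iodoantipyrine as internal reference and were killed by cardiectomy. Brain was excised, weighed and gamma-counted. Percent dose/organ was obtained by comparing tissue activity with diluted aliquots of the injected dose, averaged over three rats. Radiochemical purity of the complexes was >95% by HPLC.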

Row | Dose [1] [%] | Dose [2] [%] | Dose [3] [%] | Dose [4] [%] | Dose [5] [%] | Dose [6] [%] | Dose [7] [%] | Dose [8] [%] | Dose [9] [%] | Dose [10] [%] | Dose [11] [%] | Dose [13] [%] | Dose [14] [%] | Dose [15] [%] | Dose [16] [%] | Dose [17] [%] | Dose [18] [%] | Dose [19] [%] | Dose [20] [%] | Dose [21] [%] | other results | Structure (SMILES)
1 | 1.1 | 5.21 | 12.5 | 4.47 | 0.197 | 0.149 | 0.063 | 0.292 | 2.56 | 7.81 | 0.297 | 0.395 | 4.46 | 3.16 | 1.07 | 3.23 | 17.4 | 11.9 | 0.877 | 5.49 | Dose [12]: 2.3%; Dose [22]: 15.1%; Dose [23]: 7.09%; Dose [24]: 11.8%; Partition coefficient [25]: 260; Free [26]: 23.4% | COc1ccccc1C(CNCC(C)(C)S)NCC(C)(C)S (configuration not stated)
2 | 1.73 | 7.45 | 18.2 | 6.24 | 0.323 | 0.407 | 0.057 | 0.189 | 4.77 | 14.5 | 0.229 | 0.441 | 3.31 | 5.46 | 1.61 | 4.75 | 25.4 | 29 | 1.52 | 4.94 | Dose [27]: 0.408%; Dose [22]: 12.4%; Dose [23]: 8.66%; Dose [24]: 8.17%; Partition coefficient [25]: 248; Free [26]: 14.7% | CC(C)(S)CNCC(NCC(C)(C)S)c1ccccc1O (configuration not stated)
